Reference: ChEMBL document CHEMBL1156068, “Synthesis, pharmacological and antiviral activity of 1,3-thiazepine derivatives” (Eur J Med Chem, 2009)
Activity calls are given as the source filed them. No cut-off for these calls is given here.

Tests used:
[1] = test system: Human immunodeficiency virus 1; experiment: Antiviral activity against wild type HIV1 3B infected in human MT4 cells assessed as protection against virus induced cytopathogenicity after 4 days by MTT assay; format: functional, organism-based; settings: Human immunodeficiency virus 1, 3B, MT4, 96 h
Procedure, shortened: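 MT-4 cells (1×10^4/well) in RPMI with serial compound dilutions were infected with HIV-1 (100 CCID50; m.o.i. 0.01). After 4 days, viability was measured by MTT. EC50 is the concentration giving 50% protection from virus-induced cytopathogenicity. Compounds were prepared as 100 mM DMSO stocks diluted in medium.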

Yellow fever virus = experiment: Antiviral activity against Yellow fever virus infected in BHK-21 cells assessed as protection against virus induced cytopathogenicity after 3 to 4 days by MTT assay; format: functional, organism-based
Procedure, shortened: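 BHK cells were seeded at 5 × 10^4 per well and grown overnight to monolayers, then infected at m.o.i. 0.01 in serum-free medium. One hour later, MEM Earle's with 1% FCS (final) and serial compound dilutions were added. After 3–4 days at 37 °C, viability was read by MTT. EC50 is the concentration giving 50% protection from virus-induced cytopathogenicity.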

[2] = test system: Bovine viral diarrhea virus 1; experiment: Antiviral activity against Bovine viral diarrhea virus infected in MDBK cells assessed as protection against virus induced cytopathogenicity after 3 to 4 days by MTT assay; format: functional, organism-based
Procedure, shortened: (§1)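 Monolayers were grown overnight at 37 °C, 5% CO2: MDBK at 3×10^4 cells/well, BHK at 5×10^4 cells/well. Cells infected at m.o.i. 0.01. After 1 h, serial compound dilutions added in MEM with 1% FCS. Viability read by MTT after 3–4 days at 37 °C. EC50 is the concentration giving 50% protection from cytopathogenicity.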

Coxsackievirus B2 = experiment: Antiviral activity against Coxsackie virus B2 infected in african green monkey Vero76 cells after 3 days by plaque reduction assay; format: functional, organism-based; settings: Vero 76
Procedure, shortened: (§2)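 Vero 76 monolayers (2×10^5 cells/well, overnight) infected to give 50–100 PFU/well. Unadsorbed virus removed, then DMEM with 1% FCS, 0.75% methylcellulose and serial compound dilutions added. Incubated at 37 °C for 3 days (CVB-2, HSV-1) or 5 days (RSV). Fixed and stained with 50% ethanol/0.8% crystal violet in PBS; plaques counted.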

Poliovirus 1 = experiment: Antiviral activity against Poliovirus type 1 Sabin infected in african green monkey Vero76 cells after 2 days by plaque reduction assay; format: functional, cell-based; settings: Vero 76
[3] = test system: Respiratory syncytial virus; experiment: Antiviral activity against Respiratory syncytial virus infected in african green monkey Vero76 cells after 5 days by plaque reduction assay; format: functional, organism-based; settings: Vero 76; procedure, shortened: as §2
[4] = test system: Vesicular stomatitis virus; experiment: Antiviral activity against Vesicular stomatitis virus infected in african green monkey Vero76 cells after 2 days by plaque reduction assay; format: functional, organism-based; settings: Vero 76
[5] = test system: Mammalian orthoreovirus 1; experiment: Antiviral activity against Reo virus type-1 infected in BHK-21 cells assessed as protection against virus induced cytopathogenicity after 3 to 4 days by MTT assay; format: functional, organism-based; procedure, shortened: as §1
Human alphaherpesvirus 1 = experiment: Antiviral activity against HSV1 infected in african green monkey Vero76 cells after 3 days by plaque reduction assay; format: functional, organism-based; settings: Vero 76; procedure, shortened: as §2
Vaccinia virus = experiment: Antiviral activity against Vaccinia virus infected in african green monkey Vero76 cells after 3 days by plaque reduction assay; format: functional, organism-based; settings: Orthopoxvirus vaccinia; Vero 76
[6] = Cytotoxicity against human MT4 cells assessed as reduction of cell viability after 96 hrs by MTT assay; format: cell-based
Procedure, shortened: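 Exponentially growing, mock-infected MT-4 cells were seeded at 1×10^5 cells mL-1 in RPMI-1640 with 10% FCS and penicillin/streptomycin, with serial compound dilutions. Incubated 96 h at 37 °C, 5% CO2, then viability read by MTT. CC50 is the concentration reducing viability by 50%.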

Row | SMILES | EC50 [1] | Activity (Yellow fever virus) | Activity [2] | Activity (Coxsackievirus B2) | Activity (Poliovirus 1) | Activity [3] | Activity [4] | Activity [5] | Activity (Human alphaherpesvirus 1) | Activity (Vaccinia virus) | CC50 at 96 h [6] | EC50 (Yellow fever virus) | EC50 ([2]; Bovine viral diarrhea virus isolates and strains)
1 | CC1=CC2C(C(C)C)CC1C1C(=O)N(N3CCCCS/C3=N\c3ccc(Cl)c(Cl)c3)C(=O)C21 (centres undefined) | > 100 µM | inactive | inactive | inactive | inactive | inactive | inactive | inactive | inactive | inactive | 100 µM | – | –
2 | CC1=CC2C(C(C)C)CC1C1C(=O)N(NC(=S)NCc3ccccc3)C(=O)C21 (centres undefined) | 30 µM | – | – | inactive | inactive | inactive | inactive | inactive | inactive | inactive | 54 µM | 41 µM | 52 µM
3 | CC(C)C12C=CC(C)(CC1)C1C(=O)N(NC(=S)Nc3ccc(I)cc3)C(=O)C12 (centres undefined) | > 100 µM | inactive | inactive | inactive | inactive | inactive | inactive | inactive | inactive | inactive | > 100 µM | – | –
4 | CC1=CC2C(C(C)C)CC1C1C(=O)N(N3CCCCS/C3=N\c3ccc(I)cc3)C(=O)C21 (centres undefined) | > 22 µM | inactive | inactive | inactive | inactive | inactive | inactive | inactive | inactive | inactive | 22 µM | – | –
5 | CC(C)C12C=CC(C)(CC1)C1C(=O)N(N3CCCCS/C3=N\c3ccc(I)cc3)C(=O)C12 (centres undefined) | > 59 µM | inactive | inactive | inactive | inactive | inactive | inactive | inactive | inactive | inactive | 59 µM | – | –
6 | CC1=CC2C(C(C)C)CC1C1C(=O)N(NC(=S)Nc3ccc(Cl)cc3)C(=O)C21 (centres undefined) | > 45 µM | inactive | inactive | inactive | inactive | inactive | inactive | inactive | inactive | inactive | 45 µM | – | –
7 | C=CCNC(=S)NN1C(=O)C2C3CC(C(C)C)C(C=C3C)C2C1=O (centres undefined) | > 100 µM | inactive | inactive | inactive | inactive | inactive | inactive | inactive | inactive | inactive | > 100 µM | – | –
8 | CC1=CC2C(C(C)C)CC1C1C(=O)N(NC(=S)Nc3ccc(Cl)c(Cl)c3)C(=O)C21 (centres undefined) | > 41 µM | inactive | inactive | inactive | inactive | inactive | inactive | inactive | inactive | inactive | 41 µM | – | –
9 | CC(C)C12C=CC(C)(CC1)C1C(=O)N(N3CCCCS/C3=N\c3ccc(Cl)cc3)C(=O)C12 (centres undefined) | > 32 µM | inactive | inactive | inactive | inactive | inactive | inactive | inactive | inactive | inactive | 32 µM | – | –
